Source: ChEMBL document CHEMBL1157765, “Synthesis of DOTA-conjugated multimeric [Tyr3]octreotide peptides via a combination of Cu(I)-catalyzed "click" cycloaddition and thio acid/sulfonyl azide "sulfo-click" amidation and their in vivo evaluation” (J Med Chem, 2010)

Legend:
[1] = Octanol-water partition coefficient, log D at pH 7.4; format: physicochemical
Summary of the method: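 ¹¹¹In-labeled conjugate (~148 kBq) in PBS pH 7.4 mixed 1:1 with n-octanol and shaken 2 min. Phases separated by centrifugation (5 min, 250g); triplicate aliquots of each layer γ-counted. log D = log₁₀(octanol counts/aqueous counts), from at least two independent experiments.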

[2] = system: Stomach; test: Biodistribution in stomach of BALB/c mouse bearing rat AR42J cells at 0.37 MBq, iv after 24 hrs; format: ADME, organism-based, AR-42J; conditions: in vivo
Summary of the method: (§1)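 AR42J tumor grown in right flank of male BALB/c nude mice (20-25 g, 6-8 weeks) by sc injection of 5 × 10⁶ cells; used after ~2 weeks at 4-6 mm diameter. Groups of five received 0.37 MBq (0.1 μg) ¹¹¹In-DOTA conjugate iv via tail vein (labeled in 0.25 M NH₄OAc pH 5.5, 95 °C, 15 min). Tissues dissected at 2, 6 or 24 h, weighed, γ-counted against 1% injected-activity standards; %ID/g, mean ± SD.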

[3] = system: Blood; test: Biodistribution in blood of BALB/c mouse bearing rat AR42J cells at 0.37 MBq, iv after 2 hrs under cold condition; format: ADME, organism-based, AR-42J; conditions: in vivo
Summary of the method: (§2)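 Receptor block: groups of three AR42J tumor-bearing male BALB/c nude mice co-injected iv via tail vein with 0.37 MBq (0.1 μg) ¹¹¹In-DOTA conjugate plus 50 μg octreotide. Killed by CO₂/O₂ at 2 h; blood, tumor and tissues dissected, weighed and γ-counted against 1% injected-activity standards; %ID/g reported as mean ± SD.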

[4] = system: Liver; test: Biodistribution in liver of BALB/c mouse bearing rat AR42J cells at 0.37 MBq, iv after 24 hrs; format: ADME, organism-based, AR-42J; conditions: in vivo; summary of the method: as §1
[5] = system: Pancreas; test: Biodistribution in pancreas of BALB/c mouse bearing rat AR42J cells at 0.37 MBq, iv after 6 hrs; format: ADME, organism-based, AR-42J; conditions: in vivo; summary of the method: as §1
[6] = system: Kidney; test: Biodistribution in kidney of BALB/c mouse bearing rat AR42J cells at 0.37 MBq, iv after 24 hrs; format: ADME, organism-based, AR-42J; conditions: in vivo; summary of the method: as §1
[7] = system: Kidney; test: Biodistribution in kidney of BALB/c mouse bearing rat AR42J cells at 0.37 MBq, iv after 2 hrs; format: ADME, organism-based, AR-42J; conditions: in vivo; summary of the method: as §1
[8] = system: Liver; test: Biodistribution in liver of BALB/c mouse bearing rat AR42J cells at 0.37 MBq, iv after 6 hrs; format: ADME, organism-based, AR-42J; conditions: in vivo; summary of the method: as §1
[9] = system: Pancreas; test: Biodistribution in pancreas of BALB/c mouse bearing rat AR42J cells at 0.37 MBq, iv after 2 hrs; format: ADME, organism-based, AR-42J; conditions: in vivo; summary of the method: as §1
[10] = system: Liver; test: Biodistribution in liver of BALB/c mouse bearing rat AR42J cells at 0.37 MBq, iv after 2 hrs; format: ADME, organism-based, AR-42J; conditions: in vivo; summary of the method: as §1
[11] = system: Blood; test: Biodistribution in blood of BALB/c mouse bearing rat AR42J cells at 0.37 MBq, iv after 6 hrs; format: ADME, organism-based, AR-42J; conditions: in vivo; summary of the method: as §1
[12] = system: Blood; test: Biodistribution in blood of BALB/c mouse bearing rat AR42J cells at 0.37 MBq, iv after 24 hrs; format: ADME, organism-based, AR-42J; conditions: in vivo; summary of the method: as §1
[13] = system: Stomach; test: Biodistribution in stomach of BALB/c mouse bearing rat AR42J cells at 0.37 MBq, iv after 6 hrs; format: ADME, organism-based, AR-42J; conditions: in vivo; summary of the method: as §1
[14] = system: Stomach; test: Biodistribution in stomach of BALB/c mouse bearing rat AR42J cells at 0.37 MBq, iv after 2 hrs under cold condition; format: ADME, organism-based, AR-42J; conditions: in vivo; summary of the method: as §2
[15] = Biodistribution in adrenal gland of BALB/c mouse bearing rat AR42J cells at 0.37 MBq, iv after 2 hrs under cold condition; format: ADME, organism-based, AR-42J; conditions: in vivo; summary of the method: as §2
[16] = Biodistribution in adrenal gland of BALB/c mouse bearing rat AR42J cells at 0.37 MBq, iv after 24 hrs; format: ADME, organism-based, AR-42J; conditions: in vivo; summary of the method: as §1
[17] = biological target: Somatostatin receptor type 2 (Rattus norvegicus, UniProt P30680); test: Displacement of [111In]DOTA0,Tyr3]octreotide from SSTR2 receptor in rat AR42J cells; format: cell-based, AR-42J
Summary of the method: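 AR42J cells (DMEM, 10% FCS, 37 °C, 5% CO₂) seeded 8 × 10⁵/well and grown to confluence, washed with DMEM + 0.1% BSA. Incubated 3 h at 37 °C with [¹¹¹In-DOTA⁰,Tyr³]octreotide tracer (40 000 dpm) and unlabeled peptide at 0.1-300 nM. Washed twice; cell-bound activity γ-counted. IC₅₀ from fitted sigmoidal displacement curves with 95% CI.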

[18] = Biodistribution in tumor of BALB/c mouse bearing rat AR42J cells at 0.37 MBq, iv after 6 hrs; format: ADME, organism-based, Neoplasm, AR-42J; conditions: in vivo; summary of the method: as §1
[19] = Biodistribution in tumor of BALB/c mouse bearing rat AR42J cells at 0.37 MBq, iv after 2 hrs; format: ADME, organism-based, Neoplasm, AR-42J; conditions: in vivo; summary of the method: as §1
[20] = system: Kidney; test: Biodistribution in kidney of BALB/c mouse bearing rat AR42J cells at 0.37 MBq, iv after 2 hrs under cold condition; format: ADME, organism-based, AR-42J; conditions: in vivo; summary of the method: as §2
[21] = system: Blood; test: Biodistribution in blood of BALB/c mouse bearing rat AR42J cells at 0.37 MBq, iv after 2 hrs; format: ADME, organism-based, AR-42J; conditions: in vivo; summary of the method: as §1
[22] = system: Kidney; test: Biodistribution in kidney of BALB/c mouse bearing rat AR42J cells at 0.37 MBq, iv after 6 hrs; format: ADME, organism-based, AR-42J; conditions: in vivo; summary of the method: as §1
[23] = system: Pancreas; test: Biodistribution in pancreas of BALB/c mouse bearing rat AR42J cells at 0.37 MBq, iv after 2 hrs under cold condition; format: ADME, organism-based, AR-42J; conditions: in vivo; summary of the method: as §2
[24] = Biodistribution in tumor of BALB/c mouse bearing rat AR42J cells at 0.37 MBq, iv after 24 hrs; format: ADME, organism-based, Neoplasm, AR-42J; conditions: in vivo; summary of the method: as §1
[25] = system: Stomach; test: Biodistribution in stomach of BALB/c mouse bearing rat AR42J cells at 0.37 MBq, iv after 2 hrs; format: ADME, organism-based, AR-42J; conditions: in vivo; summary of the method: as §1
[26] = system: Liver; test: Biodistribution in liver of BALB/c mouse bearing rat AR42J cells at 0.37 MBq, iv after 2 hrs under cold condition; format: ADME, organism-based, AR-42J; conditions: in vivo; summary of the method: as §2
[27] = system: Pancreas; test: Biodistribution in pancreas of BALB/c mouse bearing rat AR42J cells at 0.37 MBq, iv after 24 hrs; format: ADME, organism-based, AR-42J; conditions: in vivo; summary of the method: as §1
[28] = Biodistribution in adrenal gland of BALB/c mouse bearing rat AR42J cells at 0.37 MBq, iv after 2 hrs; format: ADME, organism-based, AR-42J; conditions: in vivo; summary of the method: as §1
[29] = Biodistribution in adrenal gland of BALB/c mouse bearing rat AR42J cells at 0.37 MBq, iv after 6 hrs; format: ADME, organism-based, AR-42J; conditions: in vivo; summary of the method: as §1
[30] = Biodistribution in tumor of BALB/c mouse bearing rat AR42J cells at 0.37 MBq, iv after 2 hrs under cold condition; format: ADME, organism-based, Neoplasm, AR-42J; conditions: in vivo; summary of the method: as §2

Sequence of Somatostatin receptor type 2 (P30680 whole entry): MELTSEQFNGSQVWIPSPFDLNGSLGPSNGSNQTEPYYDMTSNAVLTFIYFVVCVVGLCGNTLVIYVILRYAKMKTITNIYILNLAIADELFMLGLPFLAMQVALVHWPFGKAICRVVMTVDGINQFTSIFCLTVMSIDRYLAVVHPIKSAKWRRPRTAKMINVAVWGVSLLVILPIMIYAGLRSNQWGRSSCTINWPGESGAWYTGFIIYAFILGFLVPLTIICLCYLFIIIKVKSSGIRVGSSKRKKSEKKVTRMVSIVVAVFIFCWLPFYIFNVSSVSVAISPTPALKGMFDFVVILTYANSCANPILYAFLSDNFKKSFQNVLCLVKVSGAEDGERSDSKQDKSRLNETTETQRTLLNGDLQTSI

C[C@@H](O)[C@@H]1NC(=O)[C@H](CCCCN)NC(=O)[C@@H](Cc2c[nH]c3ccccc23)NC(=O)[C@H](Cc2ccc(O)cc2)NC(=O)[C@@H](NC(=O)[C@@H](Cc2ccccc2)NC(=O)CCCCCn2cc(CO)nn2)CSSC[C@@H](C(=O)N[C@H](CO)[C@@H](C)O)NC1=O
logD [1]: -3.59

C[C@@H](O)[C@@H]1NC(=O)[C@H](CCCCN)NC(=O)[C@@H](Cc2c[nH]c3ccccc23)NC(=O)[C@H](Cc2ccc(O)cc2)NC(=O)[C@@H](NC(=O)[C@@H](Cc2ccccc2)NC(=O)CCCCCn2cc(COc3cccc(C(=O)NS(=O)(=O)CCNC(=O)CN4CCN(CC(=O)O)CCN(CC(=O)O)CCN(CC(=O)O)CC4)c3)nn2)CSSC[C@@H](C(=O)N[C@H](CO)[C@@H](C)O)NC1=O
Drug uptake [2]: 2.83 % ID/g | Drug uptake [3]: 3.46 % ID/g | Drug uptake [4]: 0.09 % ID/g | Drug uptake [5]: 0.63 % ID/g | Drug uptake [6]: 2.53 % ID/g | Drug uptake [7]: 54.19 % ID/g | Drug uptake [8]: 0.22 % ID/g | Drug uptake [9]: 2.92 % ID/g | Drug uptake [10]: 0.52 % ID/g | Drug uptake [11]: 0.13 % ID/g | Drug uptake [12]: 0.04 % ID/g | Drug uptake [13]: 6.11 % ID/g | Drug uptake [14]: 2.16 % ID/g | Drug uptake [15]: 2.38 % ID/g | Drug uptake [16]: 0.63 % ID/g | IC50 [17]: 1.32 nM | Drug uptake [18]: 21.32 % ID/g | Drug uptake [19]: 42.33 % ID/g | Drug uptake [20]: 62.74 % ID/g | Drug uptake [21]: 0.27 % ID/g | Drug uptake [22]: 10.96 % ID/g | Drug uptake [23]: 1.07 % ID/g | Drug uptake [24]: 10.75 % ID/g | Drug uptake [25]: 7.54 % ID/g | Drug uptake [26]: 3.61 % ID/g | Drug uptake [27]: 0.17 % ID/g | logD [1]: -2.2 | Drug uptake [28]: 1.86 % ID/g | Drug uptake [29]: 0.78 % ID/g | Drug uptake [30]: 4.82 % ID/g
